# Source: PubChem
# A selection: hits, their analogues and other compounds. The true share with any hit is near 4.1%.
# MrgX1 antag: human MrgX1 receptor antagonism, primary screen; B-score at 10 µM; 310,000 tested, 1.3% active; Q96LB2; MRGX1-HEK293 calcium flux, Fluo-4, BAM8-22 antagonism; hits give low values; AID 588676;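 active means calcium-response B-score plate-corrected more than 3 library SD below zero, starting fluorescence within 5 deviations, no agonist response on first addition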;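 further: peak minus trough fluorescence over baseline after final BAM8-22 challenge near maximal dose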
# Target sequence (Q96LB2 whole entry, looked up): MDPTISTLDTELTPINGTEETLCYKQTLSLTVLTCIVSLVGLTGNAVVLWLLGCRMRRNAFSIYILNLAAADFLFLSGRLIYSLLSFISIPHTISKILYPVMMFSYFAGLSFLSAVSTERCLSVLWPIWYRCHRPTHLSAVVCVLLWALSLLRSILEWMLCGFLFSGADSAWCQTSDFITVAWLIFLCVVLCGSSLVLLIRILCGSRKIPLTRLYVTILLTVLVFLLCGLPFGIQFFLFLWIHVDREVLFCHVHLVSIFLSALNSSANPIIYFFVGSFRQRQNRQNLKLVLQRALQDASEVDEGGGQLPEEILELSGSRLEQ
# MrgX1 agonist: agonists of human MrgX1 receptor; Q96LB2; MrgX1-HEK293 cells, Fluo-4 calcium fluorescence, agonist mode; hits give high values; B-score at 10 µM; AID 588627; 310,000 tested, 0.44% active;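 active means calcium response B-score plate-corrected fluorescence ratio at least 3 library SD, with starting fluorescence B-score inside 5 SD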
#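 times = overnight plating, then 30 min 37 °C plus 30 min room-temperature dye loading | assay system = stable human MrgX1 HEK293 cell line | input = fifteen thousand cells per well | signal = kinetic calcium dye fluorescence, Fluo-4 NW | dosing = compound delivered in addition one of three | read-out = B-scored fluorescence response ratio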
# MrgX1 allo act: allosterically activates human MrgX1 receptor signaling. Q96LB2. MrgX1-HEK293, Fluo-4 calcium flux, FDSS; hits give high values. B-score at 10 µM. 310,000 tested, 0.63% active. AID 588675;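 active means plate-corrected calcium response at least 3 library SD above typical, normal starting fluorescence, not activating the receptor alone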;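 further: compound read alongside a low EC10 to EC30 dose of BAM8-22 agonist; peak minus trough fluorescence over baseline measured at the second addition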
# RGS4 pot: RGS4 potentiation or activation | HEK293 M3R/inducible RGS4, carbachol calcium flux Fluo4; hits give low values | B-score at 10 µM | 310,000 tested, 0.92% active;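 active means B-score of the integrated calcium signal more than 4 SD below the library mean, with starting fluorescence not abnormally high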;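 further: negative B-score means reduced calcium response which marks RGS4 activation or potentiation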
#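 System: HEK293 FlpIn-TREx cells, stable M3R, doxycycline-inducible RGS4. Timing: overnight RGS4 induction, 30 min dye load 37 °C, 20 min compound RT. Also added: carbachol, ECmax concentration. Measured by: Fluo4 fluorescence kinetic imaging of calcium. Evaluation: integrated calcium ratio converted to B score.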
# RGS4 block: human RGS4 inhibition; P49798; HEK293 M3R/RGS4 inducible, Fluo-4 calcium flux; hits give high values; triggered by carbachol at its EC20; B-score at 10 µM; 310,000 tested, 0.45% active;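 active means B-score, a plate-corrected calcium signal, over three deviations above library mean, with baseline fluorescence within five deviations of library mean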;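 further: RGS4 expression induced by doxycycline in cells with stable M3 receptor; B-score is computed from the integrated fluorescence ratio over baseline after carbachol; higher B-score means a larger calcium signal and so more RGS4 inhibition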
# Target sequence (P49798 whole entry, looked up): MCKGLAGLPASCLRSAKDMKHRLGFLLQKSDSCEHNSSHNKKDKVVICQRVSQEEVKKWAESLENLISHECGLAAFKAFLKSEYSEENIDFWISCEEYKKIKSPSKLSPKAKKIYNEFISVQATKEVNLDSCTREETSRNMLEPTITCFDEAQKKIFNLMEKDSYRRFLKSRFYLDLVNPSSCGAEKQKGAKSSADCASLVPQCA
# Kir21 block: Kir2.1 (mouse) channel inhibition. P35561. HEK293-Kir2.1, FluxOR thallium flux fluorescence; hits give low values. B-score at 10 µM. 310,000 tested, 0.85% active. AID 1672;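 active means fluorescence ratio B-score at or below minus 3 SD of library scores, with starting-brightness B-score within 2 SD, cut at about -4.2 in these data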;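 further: channel flux triggered by added potassium and thallium sulfate stimulus; B-score of peak minus minimum fluorescence over baseline after thallium stimulus; more negative B-score means stronger Kir2.1 block with less thallium influx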
# Starred values were filed as active, the others as inactive; i = inactive; · = no result shown.
SMILES,MrgX1 antag,MrgX1 agonist,MrgX1 allo act,RGS4 pot,RGS4 block,Kir21 block
CN(C)CCNc1oc(COc2ccc(Cl)cc2Cl)nc1C#N,-6.5*,i,i,i,i,-0.47
COc1cc(CNCCc2c[nH]c3ccccc23)ccc1OCc1ccccc1F,i,i,i,i,i,-8.2*
Cc1cccc(Nc2nc(NC(C)C)nc(Oc3ccc(=O)n(C)n3)n2)c1,i,i,i,i,i,-0.74
Cc1cc(C)c(NC(=S)NCC2CCN(C(C)c3ccccc3)C2)c(C)c1 (centres undefined),i,i,i,i,i,-0.64
CC(C)(C)C1CCC(C(=O)OCC(=O)c2ccc[nH]2)CC1 (centres undefined),i,i,i,i,i,-5.3*
CCN1C(=O)CC(NCc2ccc3c(c2)OCO3)C1=O (centres undefined),i,i,i,i,i,-0.15
COc1ccc(CCNc2oc(COc3ccc(Br)cc3)nc2C#N)cc1OC,i,i,i,-7.5*,i,-0.11
CCCOc1cccc(-c2cc(C(=O)N/N=C/c3ccccn3)c3ccccc3n2)c1,i,i,i,-9.1*,i,2.4
CCN(CC)CCCCN1c2ccccc2Sc2ccccc21,i,i,i,-7.2*,i,-5.8*
CC1=C/C(=N\OS(=O)(=O)c2ccccc2)C(C(C)C)=CC1=O,-4.6*,i,i,·,·,·
CC(=O)Oc1ccc(C(c2ccc(OC(C)=O)cc2)c2ccccn2)cc1,i,i,i,i,i,-4.3*
COc1ccc(C(=O)Nc2ccc(NC(=O)c3cccs3)cc2)cc1[N+](=O)[O-],i,i,i,i,i,1.2
C=CCN1C(c2ccc(OCC)cc2)=CS/C1=C(\C#N)c1nnc2n1CCCCC2,i,i,i,i,i,-0.7
O=C(/C=C/c1ccccc1)c1ccccn1,i,39*,i,i,i,1.3
COc1ccc(C(C)=O)cc1CSc1nnc(Nc2ccccc2C)s1,i,i,i,i,i,-4.3*
COc1ccc(/C=C2\SC(=O)N(CCC(=O)N3CCN(C)CC3)C2=O)cc1,i,i,i,i,i,-0.12
O=C(Cc1ccccc1[N+](=O)[O-])Nc1ccccc1C(=O)N1CCCC1,i,i,i,i,i,0.5
Cc1c(C#N)c(O)n(CCO)c(=O)c1N=Nc1ccccc1,i,i,i,i,i,0.03
COc1cnn(-c2ccc(C)cc2)c(=O)c1SCc1ccccc1,i,30*,i,i,i,-0.47
Cc1c(CCC(=O)N2CCC(C(=O)O)(c3ccccc3)CC2)c(=O)oc2cc3oc4c(c3cc12)CCCC4,-6.2*,i,i,i,i,1.1
CC(C)(C)c1nnc(NC(=O)c2cc(-c3ccccc3)nc3ccccc23)s1,i,i,i,i,i,0.44
COC(=O)c1[nH]c2ccc(C)cc2c1NC(=O)CN1CCN(c2ccccc2)CC1,i,i,i,i,i,0.04
COc1ccc(C2c3c(-c4ccccc4O)n[nH]c3C(=O)N2Cc2ccco2)cc1OC (centres undefined),i,i,i,i,i,1
CN(C)CC#CCC(O)(c1ccccc1)c1ccccc1,i,i,i,i,i,-0.17
CC1CCN(CC(CS(=O)(=O)c2ccc([N+](=O)[O-])cc2)N2CCC(C)CC2)CC1 (centres undefined),-5.2*,i,i,i,i,1
SMILES,MrgX1 antag,MrgX1 agonist,MrgX1 allo act,RGS4 pot,RGS4 block,Kir21 block
Cn1cccc1/C=C1\CCC/C(=C\c2cccn2C)C1=O,i,38*,i,i,i,-8.6
O=C(c1ccccc1F)N1CCN=C1SCc1cccnc1,i,i,i,i,i,0.85
COc1ccccc1CNC(=O)[C@@H]1CCCN1C(=O)C1CCN(S(=O)(=O)c2ccc(C)cc2)CC1,i,i,i,i,i,1.8
O=S(=O)(N1CCOCC1)n1nnc2ccccc21,i,i,i,i,i,-0.02
O=C(CNCc1ccccc1)NCCCN1CCCC1=O,i,i,i,i,i,0.64
CC(=O)Nc1ccc(NC(=O)CCC(=O)OCC(=O)c2ccc(C)c([N+](=O)[O-])c2)cc1,-5.6*,i,i,i,i,-0.98
CC1(C)Cc2c(C#N)c(NCc3ccco3)nc(-c3ccco3)c2CO1,i,i,i,i,i,0.01
C=CCc1ccc(OCCCCCN2CCOCC2)c(OC)c1,i,i,i,-7.5*,i,-3
Cc1ccc(Sc2cc(C(F)(F)F)nc(N(C)C)n2)cc1,i,i,i,i,i,0.52
COc1cccc(CC2(CO)CCCN(Cc3c(C)cc(C)cc3-n3cccn3)C2)c1 (centres undefined),i,i,i,i,i,-5.4*
COC(=O)C1CCN(c2cc(=O)n(Cc3ccc(F)cc3)c(=O)[nH]2)CC1,i,i,i,i,i,1.4
Cc1cc(NS(=O)(=O)c2ccc(NC(=O)c3cc(-c4ccccc4Cl)nc4ccccc34)cc2)no1,i,34*,i,i,i,1.2
CC(=O)Nc1cccc(OCC(=O)NCCC2=CCCCC2)c1,i,i,i,i,i,-0.71
Cc1c(NC(=O)C2CCCN(S(=O)(=O)c3cnc[nH]3)C2)c(=O)n(-c2ccccc2)n1C (centres undefined),-7.3*,i,i,i,i,-2.2
Cc1ccc(NC(=O)c2nn(C34CC5CC(CC(C5)C3)C4)cc2[N+](=O)[O-])cc1,-5*,i,i,i,i,-0.32
Cc1ccc(C(OCC(O)CNC(CO)C(O)c2ccc([N+](=O)[O-])cc2)c2ccccc2)cc1 (centres undefined),i,i,i,i,i,-5.2*
CNC[C@@H](Cc1ccccc1)NC[C@@H](CC1CCCCC1)NCCCc1ccccc1,i,i,i,i,i,-11*
COc1cccc(C(=O)NCC(c2ccco2)N2CCc3ccccc3C2)c1 (centres undefined),i,i,i,i,i,0.14
Cc1cc(C)c2nc3sc(C(=O)N4CCOCC4)c(N)c3cc2c1,i,49*,i,i,i,-1.4
COc1ccc(/C=C/C(=O)CC(O)(c2ccccc2)C(F)(F)F)cc1 (centres undefined),i,i,i,i,i,-1.6
CC(=O)O[C@H]1CC[C@]2(C)[C@H]3CC=C4[C@@H]5[C@@H](C)[C@H](C)CC[C@]5(C(=O)O)CC[C@@]4(C)[C@]3(C)CC[C@H]2C1(C)C,i,i,i,i,14*,-0.69
